One block for each compound: values may come before it.
Key:
[1] = test system: Mus musculus; experiment: Stability in iv dosed ICR mouse blood after 60 mins; format: ADME, organism-based; settings: in vivo, 1 h
Summary of the method: (§1)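 Male ICR mice (25-30 g) given 18F radioligand (14.8 MBq/mouse) by tail vein, killed at 2, 30 and 60 min. Blood and whole brain homogenized in 1 mL chilled absolute ethanol, centrifuged 3000 rpm 3 min. Supernatant analysed by radio-TLC (20:1 CH2Cl2-CH3OH and 1:1:0.01 CH2Cl2-CH3OH-triethylamine) for percent parent radioligand.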

[2] = test system: Mus musculus; experiment: Biodistribution in brain of iv dosed piperine-treated ICR mouse after 2 mins; format: ADME, organism-based; settings: in vivo
Summary of the method: (§2)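 Male ICR mice (25-30 g, four per time point) given radioligand mixed with piperine (2 mg/kg) in 0.2 mL 10% ethanol-saline by tail vein, 1.85 MBq for the 18F tracer. Killed at 2, 30, 60 or 120 min. Blood and organs removed, weighed and gamma-counted. Data given as % injected dose per gram tissue.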

[3] = test system: Mus musculus; experiment: Biodistribution in blood of iv dosed piperine-treated ICR mouse after 60 mins; format: ADME, organism-based; settings: in vivo, 1 h; summary of the method: as §2
[4] = test system: Mus musculus; experiment: Biodistribution in spleen of iv dosed piperine-treated ICR mouse after 60 mins; format: ADME, organism-based; settings: in vivo, 1 h; summary of the method: as §2
[5] = test system: Mus musculus; experiment: Biodistribution in muscle of iv dosed ICR mouse after 60 mins; format: ADME, organism-based, Muscle tissue; settings: in vivo, 1 h
Summary of the method: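 Male ICR mice (25-30 g, four per time point) injected by tail vein with radioligand (0.74 MBq 125I or 1.85 MBq 18F) in 0.2 mL 10% ethanol-saline. Sacrificed at 2, 30, 60 or 120 min. Blood, organs, muscle and thyroid or bone weighed and counted in a gamma counter. Expressed as % injected dose per gram.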

[6] = Partition coefficient, log P of the compound; format: physicochemical; settings: octanol/water
Summary of the method: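 Radioligand added to octanol/water (600 µL each), vortexed 3 min, centrifuged 2000 rpm 5 min. Aliquots of both layers counted, repartitioned until consistent. Run in triplicate. Log P taken as log of octanol/water cpm ratio.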

[7] = test system: Mus musculus; experiment: Biodistribution in kidney of iv dosed piperine-treated ICR mouse after 2 mins; format: ADME, organism-based; settings: in vivo; summary of the method: as §2
[8] = test system: Mus musculus; experiment: Stability in iv dosed ICR mouse brain after 60 mins; format: ADME, organism-based; settings: in vivo, 1 h; summary of the method: as §1
[9] = target: T1, Amyloid-beta precursor protein (Homo sapiens, UniProt P05067); experiment: Displacement of [125I]IMPY from beta amyloid protein 40
[10] = target: T1, Amyloid-beta precursor protein; experiment: Displacement of [125I]IMSB from beta amyloid protein 40
[11] = species on record: Homo sapiens; experiment: Increase in bioavailability in human in presence of piperine after 45 mins; format: ADME, organism-based; settings: in vivo, 0.75 h
[12] = species on record: Rattus norvegicus; experiment: Increase in bioavailability in rat in presence of piperine at 1 to 2 hrs; format: ADME, organism-based; settings: in vivo

T1 sequence (P05067 whole entry): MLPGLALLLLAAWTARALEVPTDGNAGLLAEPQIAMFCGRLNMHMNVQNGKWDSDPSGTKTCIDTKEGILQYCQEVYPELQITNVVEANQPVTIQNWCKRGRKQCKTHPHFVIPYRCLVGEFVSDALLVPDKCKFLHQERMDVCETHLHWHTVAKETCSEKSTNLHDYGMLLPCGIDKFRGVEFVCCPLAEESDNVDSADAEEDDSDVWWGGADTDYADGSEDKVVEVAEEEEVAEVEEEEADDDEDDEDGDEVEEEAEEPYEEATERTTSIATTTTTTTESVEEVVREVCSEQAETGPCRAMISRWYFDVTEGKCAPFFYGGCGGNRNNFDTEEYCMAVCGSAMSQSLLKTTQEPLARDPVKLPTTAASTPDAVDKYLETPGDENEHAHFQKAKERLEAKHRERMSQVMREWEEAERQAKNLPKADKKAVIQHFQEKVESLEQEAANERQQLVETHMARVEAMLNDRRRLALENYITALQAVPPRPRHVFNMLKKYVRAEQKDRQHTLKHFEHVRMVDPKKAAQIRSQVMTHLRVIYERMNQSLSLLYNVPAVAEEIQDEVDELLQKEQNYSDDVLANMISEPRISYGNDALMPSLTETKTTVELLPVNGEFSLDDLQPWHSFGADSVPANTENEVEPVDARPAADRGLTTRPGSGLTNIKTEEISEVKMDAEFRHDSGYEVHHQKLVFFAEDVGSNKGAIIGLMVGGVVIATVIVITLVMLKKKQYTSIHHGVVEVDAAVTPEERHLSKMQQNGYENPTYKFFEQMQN

- Activity [1]: Not Active
- Drug uptake [2]: 0.77 % ID/g
- Drug uptake [3]: 0.82 % ID/g
- Drug uptake [4]: 41.07 % ID/g
- Drug uptake [5]: 0.27 % ID/g
- logP [6]: 1.84
- Drug uptake [7]: 8.69 % ID/g
- Activity [8]: Active
SMILES: COc1cc(/C=C/C(O)=C/C(=O)/C=C/c2ccc(OCCC[18F])c(OC)c2)ccc1O

- Ki [9]: 36.6 nM
- Ki [10]: 20 nM
SMILES: COc1cc(/C=C/C(C)=O)cc(I)c1O

- logP [6]: 0.94
SMILES: COc1cc(/C=C/C(O)=C/C(=O)/C=C/c2cc([125I])c(O)c(OC)c2)ccc1O

- Ki [10]: 9.37 nM
SMILES: COc1cc(/C=C/C(O)=C/C(=O)/C=C/c2cc(I)c(O)c(OC)c2)ccc1O

- Bioavailability Increase [11]: 2000%
- Bioavailability Increase [12]: 154%
SMILES: COc1cc(/C=C/C(=O)CC(=O)/C=C/c2ccc(O)c(OC)c2)ccc1O [CURCUMIN]

- Ki [10]: 0.16 nM
SMILES: O=C(O)c1cc(/N=N/c2ccc(-c3ccc(/N=N/c4ccc(O)c(C(=O)O)c4)cc3)cc2)ccc1O [CHRYSAMINE G]

- Ki [9]: 316 nM
SMILES: COc1cc(/C=C/C(O)=C/C(C)=O)ccc1OCCCF

- Ki [9]: 958 nM
SMILES: COc1cc(/C=C/C(O)=C/C(C)=O)ccc1OCCF

- Drug uptake [5]: 0.26 % ID/g
- logP [6]: 1.35
SMILES: COc1cc(/C=C/C(O)=C/C(C)=O)cc([125I])c1O

- Ki [10]: 0.07 nM
SMILES: COc1cc(/C=C/C(O)=C/C(=O)/C=C/c2ccc(OCCCF)c(OC)c2)ccc1O

- Ki [9]: 233 nM
SMILES: COc1cc(/C=C/C(C)=O)ccc1OCCF

- Ki [9]: 839 nM
SMILES: COc1cc(/C=C/C(C)=O)ccc1OCCCF

- Ki [9]: 24.9 nM
SMILES: COc1cc(/C=C/C(O)=C/C(C)=O)cc(I)c1O

— ChEMBL document CHEMBL1137373 (J Med Chem, 2006)
